AP complement – alternative pathway complement inhibition, orthogonal assay. 62,000 tested, 0.08% active. inhibition, % at 5 µM. Human serum alternative complement pathway, LPS-coated ELISA, C3 deposition; tested in compound mixtures;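 active means inhibition above 30% in each of the two pooled mixtures holding the compound, so the lower value exceeds 30%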;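 further: 0% = serum in Mg-EGTA without compound and 100% = EDTA serum blank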
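Test system – human serum alternative complement pathway, C3 deposition on LPS-coated wells · Buffer or medium – diluted human serum in Mg2+-EGTA GVB++ · Compound dosing – 5 µM each compound, pools of ten, 50 µM per pool · Schedule – 1 h serum-compound exposure at 37 °C · Measured by – Anti-C3 ELISA, OD 450 nm · Read-out basis – percent inhibition of C3 deposition onto LPS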
D1 mod – allosterically modulates the human D1 dopamine receptor. HEK293 D1, CRE-luciferase, dopamine EC30 potentiation; actives deviate in either direction. B-score at 10 µM. 58,000 tested, 5.9% active. AID 641;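 active means luminescence count or its row- and column-corrected plate score outside the 99.7% band of the plate's sample wells, on either side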
Target sequence (P21728 whole entry, looked up): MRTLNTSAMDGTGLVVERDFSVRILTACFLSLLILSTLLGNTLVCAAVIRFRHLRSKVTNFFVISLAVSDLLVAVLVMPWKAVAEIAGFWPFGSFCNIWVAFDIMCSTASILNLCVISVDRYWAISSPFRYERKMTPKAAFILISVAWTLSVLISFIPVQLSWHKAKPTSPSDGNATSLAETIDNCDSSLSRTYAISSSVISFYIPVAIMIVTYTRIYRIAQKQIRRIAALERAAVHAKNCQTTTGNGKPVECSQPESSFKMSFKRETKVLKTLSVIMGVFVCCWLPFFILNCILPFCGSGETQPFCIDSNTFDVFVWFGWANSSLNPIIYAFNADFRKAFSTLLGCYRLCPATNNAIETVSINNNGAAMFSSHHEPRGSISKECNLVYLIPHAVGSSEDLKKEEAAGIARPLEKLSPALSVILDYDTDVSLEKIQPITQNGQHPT
M1 antag – antagonists of rat M1 muscarinic receptor; P08482; CHO-M1 cells, Fluo-4 calcium, ACh EC80 antagonist mode; active compounds read low; B-score at 10 µM; 64,000 tested, 3.4% active; AID 628;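 active means calcium fluorescence response, raw or row-and-column corrected B-score, differing from the plate sample mean either way at a set confidence level, mostly lower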
Htt clearance – mutant huntingtin protein clearance. AID 853. inhibition, % at 1.5 µM. 47,000 tested, 0.42% active. HeLa Exon1htt(103Q)mCFP, aggregate imaging; zero = plate's median compound well;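 active means inhibition of aggregate fluorescence above about 70%, also judged a hit by eye on the cell image, limit read from the data, passing the limit was not always enough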;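 further: cells exposed to compound for three days before fixation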
M1 agonist – activates the M1 muscarinic receptor; 64,000 tested, 3% active; B-score at 10 µM; CHO-M1 cells, Fluo-4 calcium fluorescence, agonist mode; active compounds read high;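 active means fluorescence rise, raw or as B-score row- and column-corrected plate score, outside the 99.7% band of its plate's samples, either direction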
* = called active by the depositor; / = not tested or not shown. A selection: hits, their analogues and other compounds. The true share with any hit is near 9%.

SMILES | AP complement | D1 mod | M1 antag | Htt clearance | M1 agonist
CCOC(=O)CCC(=O)N1CCNC(=O)C1 | 0 | / | 2.2* | / | 0.72
COC(=O)/C=c1/sc2n(c1=O)CCN=2 | 12 | -0.15 | 0.2 | / | -0.36
O=C(NC1(C(F)(F)F)C(=O)Nc2c1c(=O)[nH]c(=O)n2Cc1ccco1)C1CC1 (centres undefined) | 7 | / | 1.7 | -45 | -0.049
CCOC(=O)c1ccc(Nc2ncnc3nc[nH]c23)cc1 | -1 | -5.9* | -0.066 | -19 | 0.01
CCC(C)NC(=O)C(NS(=O)(=O)c1ccc2c(c1)c(=O)n(C)c(=O)n2C)c1ccccc1 (centres undefined) | 7 | -5.6* | 0.0089 | -233 | 0.39
COC(=O)c1cc(OC)c(OC)cc1NC(=O)Cn1nnc(-c2ccccc2Cl)n1 | 10 | 0.18 | 0.32 | -3 | 1.3
CNC(=O)c1cc2c(=O)n3cc(C)ccc3nc2n(Cc2ccco2)c1=N | 12 | 0.55 | -0.16 | / | -1.9
CN(C)c1ccc(NC(=S)c2ccccn2)cc1 | 13 | -6.2* | -0.32 | / | 0.86
CC(NC(=O)Cc1cccs1)C(c1cccs1)N1CCOCC1 (centres undefined) | / | -0.77 | 1.7* | / | -0.32
Clc1ccc(-c2nnc(NC3=NCCCCC3)o2)cc1 | 18 | -5.8* | -1.1 | / | -0.082
CCOC(=O)COc1ccc(S(=O)(=O)N2CCN(c3ccccc3F)CC2)cc1 | 3 | 0.52 | -0.31 | 82* | 0.24
C=C(C)C1CC=C(C)/C(=N/NC(=O)COc2cccc3ccccc23)C1 (centres undefined) | / | / | / | 15 | /
COc1ccccc1NC(=O)CN1C(=O)C2(OCCCO2)c2ccccc21 | -6 | -2.6* | -0.6 | / | -0.86
COc1ccc(C2=C(O)C(C)N(c3ccccc3)C2=N)cc1OC (centres undefined) | 6 | -3.5* | -0.59 | / | -0.32
COc1ccccc1CNC(=O)CN(c1ccc(C)cc1)S(=O)(=O)c1c(C)n[nH]c1C | 13 | 0.12 | 0.78 | / | 0.81
O=C(CC1Nc2ccccc2NC1=O)NCc1cccnc1 (centres undefined) | 6 | -0.43 | 1.4* | 39 | 1.2
Cc1c(C(=O)NC2=NCCS2)oc2ccccc12 | 4 | -4.9* | 0.3 | / | -0.092
Cc1cc(C(=O)CN2C(=O)c3ccccc3S2(=O)=O)c(C)n1-c1ccccc1 | 4 | -5* | 0.022 | / | -0.7
Cc1cc(C=O)c2c(c1)C=CC1(Oc3ccccc3C(=O)N1C)O2 (centres undefined) | / | / | / | -45 | /
c1ccc(C2=Nn3c(nnc3-c3n[nH]c4c3CCC4)SC2)cc1 | 10 | -3.6* | 0.36 | -36 | -0.14
O=C(Nc1cccnc1)C1(c2ccc(Cl)cc2)CCCC1 | / | / | / | -67 | /
Cc1cc(C(=O)CSc2nn(-c3ccccc3)c(=S)s2)c(C)n1Cc1ccco1 | / | -4.7* | 0.019 | / | -0.29
Cc1oc2c(c1C(=O)Nc1ccc(C(=O)O)cc1)CCCC2 | / | / | / | 29 | /
CCOC(=O)N1CCN(S(=O)(=O)c2ccc3c(c2)OCC(=O)N3)CC1 | 19 | -0.19 | 0.52 | 71* | -0.99
CCC(=O)c1cn(CC(=O)NCc2cccnc2)c2ccccc12 | 1 | -0.44 | 0.14 | -30 | 0.98
SMILES | AP complement | D1 mod | M1 antag | Htt clearance | M1 agonist
CCCCOC(=O)n1c(=O)oc2cc(S(=O)(=O)N3CCCCC3)ccc21 | 6 | -1.1 | 0.036 | 72* | 0.49
Nc1ccc(-c2nc3ccccc3[nH]2)cc1 | 14 | -3.5* | 0.34 | / | 0.5
Cc1cc(C(=O)Nc2ccccn2)cs1 | 4 | -3.8* | 0.53 | / | 0.58
Cc1c(NC(=O)C2CCCNC2=O)c(=O)n(-c2ccccc2)n1C (centres undefined) | 4 | 0.0035 | 0.69* | 0 | 0.41
O=C(c1ccccc1)N(Cc1ccco1)C1CCS(=O)(=O)C1 (centres undefined) | / | / | / | 10 | /
Cn1c(SCc2cc(=O)[nH]c3ccccc23)nnc1-c1ccc(Br)cc1 | / | / | / | 11 | /
Cn1cc(C(=O)N2CCN(C(=O)c3ccco3)CC2)c2c3ccccc3n(C)c2c1=O | 13 | 0.93 | 0.36 | / | 0.5
COc1ccccc1Cn1c(-c2ccco2)nc2nc3ccccc3nc21 | 4 | 12* | 0.011 | / | 0.0089
c1cn2cc(-c3ccc4c(c3)OCO4)nc2s1 | -2 | -3.6 | 0.15 | / | 0.44
c1cncc(-c2nc3c4ccccc4nc(N4CCC(N5CCCCC5)CC4)n3n2)c1 | 6 | 0.83 | -6.7* | / | -0.25
CC(C)CNC(=O)c1cccc(NC(=O)C2CCCO2)c1 (centres undefined) | 10 | -0.73 | / | / | /

Source: PubChem BioAssay (several laboratories)
